Measurements published in ChEMBL document CHEMBL4396873, “Discovery of Potent, Selective, and Short-Acting Peptidic V2 Receptor Agonists” (J Med Chem, 2019).
The source made the active and inactive calls. No cut-off for these calls is given here. Numbered stars: 1 amine (or outer) side, 2 acyl side, 3 side chain; on linkers, the order of the positions; unused ones are H or OH. Bridge positions count the residues as written; N and C are the ends. Square brackets hold non-standard residues; d marks the D form. Peptide text beside a SMILES is read from it. * marks the point of attachment. Phe(4-Cl) = N[C@@H](Cc1ccc(Cl)cc1)C(=O)O; Phe(4-F) = N[C@@H](Cc1ccc(F)cc1)C(=O)O; 2Thi = N[C@@H](Cc1cccs1)C(=O)O; Agmatine = N=C(N)NCCCCN*; Thz = O=C(O)[C@@H]1CSCN1; X1 = O=C(CCC[*:2])[*:1]

Assays:
[1] = Clearance in Sprague-Dawley rat at 0.1 mg/kg, iv administered as cassette dose by LC-MS/MS analysis; type: ADME, organism-based; settings: in vivo
Vasopressin V1a receptor = Vasopressin V1a receptor (Homo sapiens, UniProt P37288); assay: Agonist activity at recombinant human V1a receptor expressed in HEK293 cells up to 1000 nM measured after 5 hrs by luciferase reporter gene assay; type: cell-based; settings: hek293, 5 h
[2] = Protein binding in rat plasma at 200 to 1000 ng/ml measured after 15 mins by UC-LC/MS/MS analysis; type: ADME, cell-free; settings: read-out: PPB (converted)
Method in brief: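 Peptide spiked into rat plasma to final 200-1000 ng/mL, incubated 15 min at 37 °C, ultracentrifuged at 773,000 xg for 30 min at 37 °C; middle-layer sample quantified by LC/MS/MS; binding (%) = (Ci − Cm)/Ci × 100; quadruplicate.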

[3] = Non-renal clearance in nephrectomized Sprague-Dawley rat at 0.1 mg/kg, iv administered as cassette dose by LC-MS/MS analysis; type: ADME, organism-based; settings: in vivo
[4] = molecular target: T1, Oxytocin receptor (Homo sapiens) (UniProt P30559); assay: Agonist activity at human OTR stably expressed in CHOK1 cells up to 10000 nM by NFAT-luciferase reporter gene assay; type: cell-based
T1 sequence (whole entry): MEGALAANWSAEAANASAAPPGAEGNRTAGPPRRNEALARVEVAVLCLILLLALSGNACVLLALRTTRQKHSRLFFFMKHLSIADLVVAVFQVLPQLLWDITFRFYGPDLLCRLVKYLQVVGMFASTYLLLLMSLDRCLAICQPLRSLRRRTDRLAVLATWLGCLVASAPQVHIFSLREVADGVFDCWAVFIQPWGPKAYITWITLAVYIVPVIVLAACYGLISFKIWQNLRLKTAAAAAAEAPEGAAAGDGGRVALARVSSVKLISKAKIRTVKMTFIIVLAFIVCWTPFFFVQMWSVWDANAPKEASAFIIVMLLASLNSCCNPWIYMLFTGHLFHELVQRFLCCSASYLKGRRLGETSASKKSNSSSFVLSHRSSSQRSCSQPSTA

Sequence of Vasopressin V1a receptor (P37288 whole entry): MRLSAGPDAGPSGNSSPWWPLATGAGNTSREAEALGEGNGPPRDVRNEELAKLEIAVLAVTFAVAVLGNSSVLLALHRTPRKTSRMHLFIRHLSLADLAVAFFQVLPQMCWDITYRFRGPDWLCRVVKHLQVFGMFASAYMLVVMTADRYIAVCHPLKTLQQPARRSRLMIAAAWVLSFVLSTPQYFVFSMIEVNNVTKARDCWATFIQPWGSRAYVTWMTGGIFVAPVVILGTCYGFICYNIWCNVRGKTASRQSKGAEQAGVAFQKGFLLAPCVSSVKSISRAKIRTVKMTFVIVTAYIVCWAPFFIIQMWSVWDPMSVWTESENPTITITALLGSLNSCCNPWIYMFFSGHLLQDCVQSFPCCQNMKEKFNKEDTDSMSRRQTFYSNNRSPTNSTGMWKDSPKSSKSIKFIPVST

SMILES	clearance [1]	Activity (Vasopressin V1a receptor)	fraction unbound at […] [2]	CL [3]	Activity [4]
CCCCNC(=O)[C@@H](CCCNC(=N)N)NC(=O)[C@@H]1CCCN1C(=O)[C@@H]1CSCCCC(=O)N[C@@H](Cc2ccc(Cl)cc2)C(=O)N[C@@H](Cc2cccs2)C(=O)N[C@@H](C(C)C)C(=O)N[C@@H](CC(N)=O)C(=O)N1	31 mL/min/kg	Not Active	0.11	57%	inactive
CC(C)[C@@H]1NC(=O)[C@H](Cc2ccc(F)cc2)NC(=O)[C@H](Cc2ccc(O)cc2)NC(=O)CCCSC[C@@H](C(=O)N2CCC[C@H]2C(=O)NCCCCNC(=N)N)NC(=O)[C@H](CC(N)=O)NC1=O (Y[Phe(4-F)]VNCP-Agmatine; linker N-5 via X1)	8.7 mL/min/kg	Not Active	0.69	45%	inactive
CC(C)CNC(=O)[C@@H](CCCNC(=N)N)NC(=O)[C@@H]1CCCN1C(=O)[C@@H]1CCSCCC(=O)N[C@@H](Cc2ccc(Cl)cc2)C(=O)N[C@@H](Cc2cccs2)C(=O)N[C@@H](C(C)C)C(=O)N[C@@H](CC(N)=O)C(=O)N1	–	Not Active	–	–	inactive
CC(C)[C@@H]1NC(=O)[C@H](Cc2cccs2)NC(=O)[C@H](Cc2ccc(Cl)cc2)NC(=O)CCCSC[C@@H](C(=O)N2CCC[C@H]2C(=O)N[C@H](CCCNC(=N)N)C(=O)NCC2CC2)NC(=O)[C@H](CC(N)=O)NC1=O	21 mL/min/kg	Not Active	0.16	–	inactive
CC(C)[C@@H]1NC(=O)[C@H](Cc2cccs2)NC(=O)[C@H](Cc2ccc(Cl)cc2)NC(=O)CCCSC[C@@H](C(=O)N2CSC[C@H]2C(=O)NCCCCNC(=N)N)NC(=O)[C@H](CC(N)=O)NC1=O ([Phe(4-Cl)][2Thi]VNC[Thz]-Agmatine; linker N-5 via X1)	16 mL/min/kg	Not Active	0.16	90%	inactive
CC(C)CNC(=O)[C@@H](CCCNC(=N)N)NC(=O)[C@@H]1CCCN1C(=O)[C@@H]1CSCCCC(=O)N[C@@H](Cc2ccc(Cl)cc2)C(=O)N[C@@H](Cc2cccs2)C(=O)N[C@@H](C(C)C)C(=O)N[C@@H](CC(N)=O)C(=O)N1	24 mL/min/kg	Not Active	0.14	63%	inactive
CCNC(=O)[C@@H](CCCNC(=N)N)NC(=O)[C@@H]1CCCN1C(=O)[C@@H]1CSSCCC(=O)N[C@@H](Cc2ccc(Cl)cc2)C(=O)N[C@@H](Cc2ccccc2)C(=O)N[C@@H](C(C)C)C(=O)N[C@@H](CC(N)=O)C(=O)N1	7.1 mL/min/kg	Not Active	0.05	47%	–
CCNC(=O)[C@@H](CCCNC(=N)N)NC(=O)[C@@H]1C[C@@H](O)CN1C(=O)[C@@H]1CCSCCC(=O)N[C@@H](Cc2ccc(Cl)cc2)C(=O)N[C@@H](Cc2cccs2)C(=O)N[C@@H](C(C)C)C(=O)N[C@@H](CC(N)=O)C(=O)N1	4 mL/min/kg	Not Active	0.1	58%	inactive
CC(C)[C@@H]1NC(=O)[C@H](Cc2cccs2)NC(=O)[C@H](Cc2ccc(Cl)cc2)NC(=O)CCCSC[C@@H](C(=O)N2CCC[C@H]2C(=O)N[C@H](CCCNC(=N)N)C(=O)NC2CC2)NC(=O)[C@H](CC(N)=O)NC1=O	10 mL/min/kg	Not Active	0.09	67%	inactive
CCCNC(=O)[C@@H](CCCNC(=N)N)NC(=O)[C@@H]1CSCN1C(=O)[C@@H]1CSCCCC(=O)N[C@@H](Cc2ccc(Cl)cc2)C(=O)N[C@@H](Cc2cccs2)C(=O)N[C@@H](C(C)C)C(=O)N[C@@H](CC(N)=O)C(=O)N1	31 mL/min/kg	Not Active	0.17	90%	inactive
CC(C)CNC(=O)[C@@H](CCCNC(=N)N)NC(=O)[C@@H]1CCCN1C(=O)[C@@H]1CCSCCC(=O)N[C@@H](Cc2ccc(Cl)cc2)C(=O)N[C@@H](Cc2ccccc2)C(=O)N[C@@H](C(C)C)C(=O)N[C@@H](CC(N)=O)C(=O)N1	5.4 mL/min/kg	Not Active	0.05	88%	inactive
CC(C)[C@@H]1NC(=O)[C@H](Cc2ccc(F)cc2)NC(=O)[C@H](Cc2ccc(Cl)cc2)NC(=O)CCCSC[C@@H](C(=O)N2CSC[C@H]2C(=O)NCCCCNC(=N)N)NC(=O)[C@H](CC(N)=O)NC1=O ([Phe(4-Cl)][Phe(4-F)]VNC[Thz]-Agmatine; linker N-5 via X1)	9.9 mL/min/kg	Not Active	0.04	85%	inactive
CC(C)CNC(=O)[C@H](CCCNC(=N)N)NC(=O)[C@@H]1CCCN1C(=O)[C@@H]1CSCCCC(=O)N[C@@H](Cc2ccc(Cl)cc2)C(=O)N[C@@H](Cc2cccs2)C(=O)N[C@@H](C(C)C)C(=O)N[C@@H](CC(N)=O)C(=O)N1	51 mL/min/kg	Not Active	0.16	–	inactive
CC(C)[C@@H]1NC(=O)[C@H](Cc2ccc(F)cc2)NC(=O)[C@H](Cc2ccc(Cl)cc2)NC(=O)CCCSC[C@@H](C(=O)N2CCC[C@H]2C(=O)NCCCCNC(=N)N)NC(=O)[C@H](CC(N)=O)NC1=O ([Phe(4-Cl)][Phe(4-F)]VNCP-Agmatine; linker N-5 via X1)	7.5 mL/min/kg	Not Active	0.06	–	inactive
CCCNC(=O)[C@@H](CCCNC(=N)N)NC(=O)[C@@H]1CCCN1C(=O)[C@@H]1CSCCCC(=O)N[C@@H](Cc2ccc(Cl)cc2)C(=O)N[C@@H](Cc2cccs2)C(=O)N[C@@H](C(C)C)C(=O)N[C@@H](CC(N)=O)C(=O)N1	26 mL/min/kg	Not Active	0.16	59%	inactive
CC(C)[C@@H]1NC(=O)[C@H](Cc2cccs2)NC(=O)[C@H](Cc2ccc(Cl)cc2)NC(=O)CCCSC[C@@H](C(=O)N2CCC[C@H]2C(=O)N[C@H](CCCNC(=N)N)C(=O)NCc2ccccc2)NC(=O)[C@H](CC(N)=O)NC1=O	23 mL/min/kg	Not Active	0.1	84%	inactive
CCNC(=O)[C@@H](CCCNC(=N)N)NC(=O)[C@@H]1CSCN1C(=O)[C@@H]1CSCCCC(=O)N[C@@H](Cc2ccc(Cl)cc2)C(=O)N[C@@H](Cc2cccs2)C(=O)N[C@@H](C(C)C)C(=O)N[C@@H](CC(N)=O)C(=O)N1	28 mL/min/kg	Not Active	0.07	80%	inactive
CC(C)CNC(=O)[C@@H](CCCNC(=N)N)NC(=O)[C@@H]1C[C@@H](O)CN1C(=O)[C@@H]1CSCCCC(=O)N[C@@H](Cc2ccc(Cl)cc2)C(=O)N[C@@H](Cc2cccs2)C(=O)N[C@@H](C(C)C)C(=O)N[C@@H](CC(N)=O)C(=O)N1	7.8 mL/min/kg	Not Active	0.13	–	inactive
